Activity calls are given as the source filed them. The calls are words filed in the database; no cut-off is given here.
Columns and labels:
[1] = target: Growth/differentiation factor 8 (Homo sapiens) (UniProt O14793); assay: Photo-oxygenation of human recombinant Myostatin expressed in Escherichia coli cells assessed as oxygen adduct formation in myostatin peak fragment 55-78 at 3 uM measured after photoirradiation for 30 mins using LED by MALDI-TOF-MS analysis
How it was run: (§1)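 Myostatin stock (8 μM in 1 mM HCl) diluted to 1 μM in 10 mM phosphate, pH 7.4. Functionalized peptide (final 3 μM) or methylene blue (final 1 μM) added. Irradiated 30 min with 730 nm LED (14 mW) at room temperature. Then 50 mM DTT reduction (37 °C, 0.5 h), Lys-C digestion (1/20 w/w, 37 °C, 2.5 h), ZipTip desalting, MALDI-TOF MS of fragments.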

[2] = target: Growth/differentiation factor 8 (Homo sapiens) (UniProt O14793); assay: Photo-oxygenation of human recombinant Myostatin expressed in Escherichia coli cells assessed as oxygen adduct formation in myostatin peak fragment 40-54 at 3 uM measured after photoirradiation for 30 mins using LED by MALDI-TOF-MS analysis; how it was run: as §1
[3] = tested on: HEK293; assay: Phototoxicity against human HEK293 cells assessed as reduction in cell viability at 3 uM photoirradiated for 30 mins using LED followed by incubation with compound for 24 hrs by WST-1 assay; format: toxicity, cell-based; details: hek293, 24.5 h, time 1470 min
How it was run: (§2)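 HEK293 cells grown in DMEM with 10% FBS and non-essential amino acids at 37 °C, 5% CO2, seeded 2.0×10^4 cells/well. After 48 h, medium switched to serum- and phenol red-free DMEM containing 3 μM peptide or methylene blue. Cells irradiated with LED (λmax 730 nm, 30 min), then incubated 24 h. Viability read by WST-1; Student's t-test.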

[4] = target: Growth/differentiation factor 8 (Homo sapiens) (UniProt O14793); assay: Photo-oxygenation of human recombinant Myostatin expressed in Escherichia coli cells assessed as oxygen adduct formation in myostatin peak fragment 79-90 at 3 uM measured after photoirradiation for 30 mins using LED by MALDI-TOF-MS analysis; how it was run: as §1
[5] = target: Amyloid-beta precursor protein (Homo sapiens) (UniProt P05067); assay: Photo-oxygenation of human Amyloid beta (1 to 42) assessed as oxygen adduct formation at 3 uM measured after photoirradiation for 30 mins using LED by MALDI-TOF-MS analysis
Chain of Amyloid-beta precursor protein (Homo sapiens) (P05067 whole entry): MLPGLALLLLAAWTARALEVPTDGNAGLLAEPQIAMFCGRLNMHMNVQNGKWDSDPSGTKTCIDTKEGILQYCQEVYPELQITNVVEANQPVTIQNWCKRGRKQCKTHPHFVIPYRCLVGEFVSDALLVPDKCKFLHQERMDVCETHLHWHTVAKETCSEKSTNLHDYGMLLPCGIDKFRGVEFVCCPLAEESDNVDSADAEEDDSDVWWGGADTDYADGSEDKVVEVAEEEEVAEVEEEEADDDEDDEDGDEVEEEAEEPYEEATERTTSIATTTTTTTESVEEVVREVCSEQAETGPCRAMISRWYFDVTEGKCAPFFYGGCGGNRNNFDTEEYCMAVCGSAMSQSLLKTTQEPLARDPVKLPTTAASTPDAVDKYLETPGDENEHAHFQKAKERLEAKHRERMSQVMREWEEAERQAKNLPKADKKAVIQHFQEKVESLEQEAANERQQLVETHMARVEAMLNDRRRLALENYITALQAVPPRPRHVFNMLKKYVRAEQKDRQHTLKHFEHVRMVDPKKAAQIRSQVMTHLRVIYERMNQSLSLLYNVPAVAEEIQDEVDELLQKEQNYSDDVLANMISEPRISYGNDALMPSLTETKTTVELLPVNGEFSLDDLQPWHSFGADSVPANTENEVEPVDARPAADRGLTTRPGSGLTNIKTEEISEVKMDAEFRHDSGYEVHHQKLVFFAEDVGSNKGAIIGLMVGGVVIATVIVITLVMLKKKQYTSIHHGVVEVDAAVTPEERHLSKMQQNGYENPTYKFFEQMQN
How it was run: (§3)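 Aβ1-42 formed in situ from isopeptide stock (250 μM in 0.1% TFA, ultracentrifuged), diluted to 20 μM in 10 mM phosphate, pH 7.4. Functionalized peptide (final 3 μM) or methylene blue (final 1 μM) added. Irradiated with 730 nm LED (14 mW, 3–5 cm) at room temperature. Reduced with 50 mM DTT (37 °C, 0.5 h), Lys-C digested (1/20 w/w, 37 °C, 2.5 h), desalted, analysed by MALDI-TOF MS.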

[6] = tested on: HEK293; assay: Cytotoxicity against human HEK293 cells assessed as reduction in cell viability at 3 uM incubated for 24 hrs by WST-1 assay; format: toxicity, cell-based; details: hek293, 24 h
[7] = target: Growth/differentiation factor 8 (Homo sapiens) (UniProt O14793); assay: Inactivation of human recombinant Myostatin expressed in Escherichia coli cells at 300 nM incubated with luciferase reporter transfected HEK293 cells for 4 hrs by luciferase reporter gene assay
[8] = target: Growth/differentiation factor 8 (Homo sapiens) (UniProt O14793); assay: Photo-oxygenation of human recombinant Myostatin expressed in Escherichia coli cells assessed as oxygen adduct formation at 1 uM measured after photoirradiation for 30 mins using LED by MALDI-TOF-MS analysis; how it was run: as §1
[9] = target: Amyloid-beta precursor protein (Homo sapiens) (UniProt P05067); assay: Photo-oxygenation of human Amyloid beta (1 to 42) assessed as oxygen adduct formation at 1 uM measured after photoirradiation for 30 mins using LED by MALDI-TOF-MS analysis; how it was run: as §3
[10] = Phototoxicity against human HEK293 cells assessed as cell viability at 3 uM photoirradiated for 30 mins using LED followed by incubation with compound for 24 hrs by WST-1 assay; format: toxicity, cell-based; details: time 1470 min, read-out: Activity; how it was run: as §2
[11] = tested on: trypsin (Sus scrofa); assay: Stability of the compound assessed as trypsin (porcine pancreas)-mediated drug degradation at 100 uM measured after 3 hrs by MALDI-TOF-MS analysis
[12] = tested on: chymotrypsin (Bos taurus); assay: Stability of the compound assessed as chymotrypsin (bovine pancreas)-mediated drug degradation by measuring cleavage at Leu21-Arg22 residue at 100 uM measured for 3 hrs by MALDI-TOF-MS analysis
[13] = tested on: chymotrypsin (Bos taurus); assay: Stability of the compound assessed as chymotrypsin (bovine pancreas)-mediated drug degradation by measuring residual ratio at 100 uM measured after 1 hr by HPLC analysis
[14] = target: T1, Growth/differentiation factor 8 (Homo sapiens, UniProt O14793); assay: Photo-oxygenation mediated inactivation of human recombinant Myostatin expressed in Escherichia coli cells photoirradiated for 30 mins using LED followed by incubation with luciferase reporter transfected HEK293 cells for 4 hrs by luciferase reporter gene assay
T1 sequence (O14793 whole entry): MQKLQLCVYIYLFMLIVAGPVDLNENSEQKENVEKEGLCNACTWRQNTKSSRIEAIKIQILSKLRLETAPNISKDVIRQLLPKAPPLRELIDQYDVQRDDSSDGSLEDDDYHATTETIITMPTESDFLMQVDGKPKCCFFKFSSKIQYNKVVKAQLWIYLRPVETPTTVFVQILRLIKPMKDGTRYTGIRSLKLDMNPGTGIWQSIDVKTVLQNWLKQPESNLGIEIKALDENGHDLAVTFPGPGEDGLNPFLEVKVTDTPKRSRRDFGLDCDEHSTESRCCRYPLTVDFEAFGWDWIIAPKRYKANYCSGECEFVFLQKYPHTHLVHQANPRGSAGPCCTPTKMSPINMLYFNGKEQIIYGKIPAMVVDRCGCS
How it was run: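 Myostatin (1 μM in 10 mM phosphate, pH 7.4, with or without peptide) diluted in serum-free DMEM to 0.6 nM, irradiated at 730 nm for 30 min, then added to HEK293 cells. Cells were transfected 24 h with SBE-luc2P reporter plus TK-Renilla control, then held 8 h in serum/phenol red-free DMEM. Exposure 4 h, PBS wash, dual-luciferase read-out. Triplicate, mean ± s.d. (n = 3), Tukey's test.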

[15] = tested on: chymotrypsin (Bos taurus); assay: Stability of the compound assessed as chymotrypsin (bovine pancreas)-mediated drug degradation by measuring cleavage at Tyr7-Ser8 residue at 100 uM measured for 3 hrs by MALDI-TOF-MS analysis

Row | Activity [1] | Activity [2] | Activity [4] | Activity [5] | SMILES | Activity [3] | further results
1 | Active | inactive | Active | inactive | CC[C@@H](C)[C@@H](NC(=O)[C@@H](Cc1cn(CCN2CCCc3cc(/C=C/C4=C(Br)C(/C=C/c5cc6c7c(c5)CCCN7CCC6)=[O+][B-](F)(C(F)(F)F)O4)ccc32)nn1)NC(=O)[C@@H](CCc1ccccc1)NC(=O)[C@H](NC(=O)[C@@H](CCCCN)NC(=O)[C@H](NC(=O)[C@@H](CCCNC(=N)N)NC(=O)[C@H](NC(=O)[C@@H](Cc1ccc2ccccc2c1)NC(=O)[C@@H](CCCNC(=N)N)NC(=O)[C@@H](CCCCN)NC(=O)[C@H](NC(=O)[C@@H](CCCNC(=N)N)NC(=O)[C@H](N)CC(C)C)C1CCCCC1)[C@H](C)CC)C1CCCCC1)[C@H](C)CC)C(=O)N[C@H](Cc1ccc(O)cc1)C(=O)N[C@H](CCc1ccccc1)C(N)=O (stereo not given in full) | Non-Toxic | 
2 |  |  |  |  | CN(C)c1ccc2nc3ccc(N(C)C)cc3[s+]c2c1.[Cl-] [METHYLENE BLUE ANHYDROUS] |  | Activity [6]: Non-Toxic
3 |  |  |  |  | CC[C@@H](C)[C@@H](NC(=O)[C@@H](CCCNC(=N)N)NC(=O)[C@@H](CCc1ccccc1)NC(=O)[C@H](NC(=O)[C@@H](CCCCN)NC(=O)[C@H](NC(=O)[C@@H](CCCNC(=N)N)NC(=O)[C@H](NC(=O)[C@@H](Cc1ccc2ccccc2c1)NC(=O)[C@@H](CCCNC(=N)N)NC(=O)[C@@H](CCCCN)NC(=O)[C@H](NC(=O)[C@@H](CCCNC(=N)N)NC(=O)[C@H](N)CC(C)C)C1CCCCC1)[C@H](C)CC)C1CCCCC1)[C@H](C)CC)C(=O)N[C@H](Cc1ccc(O)cc1)C(=O)N[C@H](CCc1ccccc1)C(N)=O |  | inhibition [7]: Active
4 |  |  |  |  | CN(C)c1ccc2nc3ccc(=[N+](C)C)cc-3sc2c1 [METHYLENE BLUE ANHYDROUS] |  | Activity [8]: Active; Activity [9]: Active; viability at 24.5 h, 3 µM [10]: 21%
5 |  |  |  |  | CC[C@H](C)[C@H](NC(=O)[C@H](C)NC(=O)[C@H](CCC(=O)O)NC(=O)[C@@H](NC(=O)[C@H](CCCNC(=N)N)NC(=O)[C@H](CO)NC(=O)[C@H](Cc1ccc(O)cc1)NC(=O)[C@H](CCCNC(=N)N)NC(=O)[C@@H](NC(=O)[C@H](CC(N)=O)NC(=O)[C@H](CCC(N)=O)NC(=O)[C@H](CCCNC(=N)N)NC(=O)CC(c1ccccc1)c1ccccc1)[C@@H](C)O)[C@@H](C)CC)C(=O)N[C@@H](CCCCN)C(=O)N[C@H](C(=O)N[C@@H](Cc1cn(CCN2CCCc3cc(/C=C/C4=C(Br)C(/C=C/c5cc6c7c(c5)CCCN7CCC6)=[O+][B-](F)(C(F)(F)F)O4)ccc32)nn1)C(=O)N[C@H](C(=O)N[C@@H](CC(C)C)C(=O)N[C@@H](CO)C(=O)N[C@@H](CCCCN)C(=O)N[C@@H](CC(C)C)C(=O)N[C@@H](CCCNC(=N)N)C(=O)N[C@@H](CC(C)C)C(=O)O)[C@@H](C)CC)[C@@H](C)CC (stereo not given in full) |  | Stability [11]: Unstable; Stability [12]: Unstable; remaining at 1 h, 100 µM [13]: 13%; IC50 [14]: 2.1 nM; Stability [15]: Unstable
6 | Active | inactive | Active | inactive | CC[C@@H](C)[C@@H](NC(=O)[C@@H](CCCNC(=N)N)NC(=O)[C@@H](CCc1ccccc1)NC(=O)[C@H](NC(=O)[C@@H](CCCCN)NC(=O)[C@H](NC(=O)[C@@H](Cc1cn(CCN2CCCc3cc(/C=C/C4=C(Br)C(/C=C/c5cc6c7c(c5)CCCN7CCC6)=[O+][B-](F)(C(F)(F)F)O4)ccc32)nn1)NC(=O)[C@H](NC(=O)[C@@H](Cc1ccc2ccccc2c1)NC(=O)[C@@H](CCCNC(=N)N)NC(=O)[C@@H](CCCCN)NC(=O)[C@H](NC(=O)[C@@H](CCCNC(=N)N)NC(=O)[C@H](N)CC(C)C)C1CCCCC1)[C@H](C)CC)C1CCCCC1)[C@H](C)CC)C(=O)N[C@H](Cc1ccc(O)cc1)C(=O)N[C@H](CCc1ccccc1)C(N)=O (stereo not given in full) | Non-Toxic | 
7 | Active | inactive | Active | inactive | CC[C@@H](C)[C@@H](NC(=O)[C@@H](CCCNC(=N)N)NC(=O)[C@@H](CCc1ccccc1)NC(=O)[C@H](NC(=O)[C@@H](CCCCN)NC(=O)[C@H](NC(=O)[C@@H](CCCNC(=N)N)NC(=O)[C@H](NC(=O)[C@@H](Cc1ccc2ccccc2c1)NC(=O)[C@@H](CCCNC(=N)N)NC(=O)[C@@H](CCCCN)NC(=O)[C@H](NC(=O)[C@@H](CCCNC(=N)N)NC(=O)[C@H](N)CC(C)C)C1CCCCC1)[C@H](C)CC)C1CCCCC1)[C@H](C)CC)C(=O)N[C@H](Cc1ccc(O)cc1)C(=O)N[C@H](Cc1cn(CCN2CCCc3cc(/C=C/C4=C(Br)C(/C=C/c5cc6c7c(c5)CCCN7CCC6)=[O+][B-](F)(C(F)(F)F)O4)ccc32)nn1)C(N)=O (stereo not given in full) | Non-Toxic | 
8 | Active | inactive | Active | inactive | CC[C@@H](C)[C@@H](NC(=O)[C@@H](CCCNC(=N)N)NC(=O)[C@@H](CCc1ccccc1)NC(=O)[C@H](NC(=O)[C@@H](CCCCN)NC(=O)[C@H](NC(=O)[C@@H](CCCNC(=N)N)NC(=O)[C@H](NC(=O)[C@@H](Cc1ccc2ccccc2c1)NC(=O)[C@@H](CCCNC(=N)N)NC(=O)[C@@H](Cc1cn(CCN2CCCc3cc(/C=C/C4=C(Br)C(/C=C/c5cc6c7c(c5)CCCN7CCC6)=[O+][B-](F)(C(F)(F)F)O4)ccc32)nn1)NC(=O)[C@H](NC(=O)[C@@H](CCCNC(=N)N)NC(=O)[C@H](N)CC(C)C)C1CCCCC1)[C@H](C)CC)C1CCCCC1)[C@H](C)CC)C(=O)N[C@H](Cc1ccc(O)cc1)C(=O)N[C@H](CCc1ccccc1)C(N)=O (stereo not given in full) | Non-Toxic | 

— ChEMBL document CHEMBL5230177, “Inactivation of myostatin by photooxygenation using functionalized d-peptides” (RSC Med Chem, 2023)
